Common to all, as to type: cell-based
The target of assay [1] is Epidermal growth factor receptor (Homo sapiens) (UniProt P00533). Description: Inhibition of EGFR in human SKCO1 cells at 1 uM after 4 hrs using biotin labeled IPVAIKELR probe by mass-spectrometric analysis relative to control.
Assay [2] deals with T1, Non-receptor tyrosine-protein kinase TNK1 (Homo sapiens) (UniProt Q13470).
T1 sequence (whole entry): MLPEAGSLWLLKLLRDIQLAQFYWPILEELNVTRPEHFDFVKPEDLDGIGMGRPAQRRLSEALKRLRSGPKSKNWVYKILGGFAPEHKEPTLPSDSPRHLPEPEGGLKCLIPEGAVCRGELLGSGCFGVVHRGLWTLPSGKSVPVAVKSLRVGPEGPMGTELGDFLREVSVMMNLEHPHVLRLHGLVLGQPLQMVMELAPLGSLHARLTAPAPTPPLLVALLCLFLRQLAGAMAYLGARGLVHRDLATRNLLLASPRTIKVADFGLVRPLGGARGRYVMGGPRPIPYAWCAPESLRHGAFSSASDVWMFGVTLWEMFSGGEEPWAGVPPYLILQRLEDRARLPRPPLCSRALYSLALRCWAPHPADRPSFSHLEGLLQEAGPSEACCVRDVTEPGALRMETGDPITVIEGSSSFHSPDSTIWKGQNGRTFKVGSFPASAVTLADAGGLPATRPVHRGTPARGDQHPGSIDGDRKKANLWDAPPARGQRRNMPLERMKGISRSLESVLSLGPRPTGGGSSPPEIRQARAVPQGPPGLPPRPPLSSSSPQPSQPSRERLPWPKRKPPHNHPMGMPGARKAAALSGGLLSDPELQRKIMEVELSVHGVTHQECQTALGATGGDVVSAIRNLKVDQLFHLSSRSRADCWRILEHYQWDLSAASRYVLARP
As to the kind of experiment: Inhibition of TNK1 in human SKCO1 cells at 1 uM after 4 hrs using biotin labeled SVPVAVKSLR probe by mass-spectrometric analysis relative to control. The method in brief:
(§1)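 Live SK-CO-1 cells exposed to compound at 1 μM or DMSO for 4 h (KiNativ). Lysates then labeled with lysine-reactive ATP/ADP-biotin probe, and probe-labeled kinase peptides quantified by mass spectrometry. Percent inhibition of probe-dependent recovery calculated relative to DMSO-treated cells.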

The target in assay [3] is Cyclin-dependent kinase 11B (Homo sapiens) (UniProt P21127). Description: Inhibition of PITSLRE in human SKCO1 cells at 1 uM after 4 hrs using biotin labeled DLKTSNLLLSHAGILK probe by mass-spectrometric analysis relative to control. The method in brief:
as §1

Assay [4] addresses Ribosomal protein S6 kinase alpha-1 (Homo sapiens) (UniProt Q15418). As to the kind of experiment: Inhibition of RSK1 domain1 in human SKCO1 cells at 1 uM after 4 hrs using biotin labeled DLKPENILLDEEGHIK probe by mass-spectrometric analysis relative to control. The following applies: pooled result: one value given for 3 cell lines, strains, targets or settings. A digest of the protocol: as §1

Assay [5] deals with T2, Protein kinase C zeta type (Homo sapiens) (UniProt Q05513).
T2 sequence (whole entry): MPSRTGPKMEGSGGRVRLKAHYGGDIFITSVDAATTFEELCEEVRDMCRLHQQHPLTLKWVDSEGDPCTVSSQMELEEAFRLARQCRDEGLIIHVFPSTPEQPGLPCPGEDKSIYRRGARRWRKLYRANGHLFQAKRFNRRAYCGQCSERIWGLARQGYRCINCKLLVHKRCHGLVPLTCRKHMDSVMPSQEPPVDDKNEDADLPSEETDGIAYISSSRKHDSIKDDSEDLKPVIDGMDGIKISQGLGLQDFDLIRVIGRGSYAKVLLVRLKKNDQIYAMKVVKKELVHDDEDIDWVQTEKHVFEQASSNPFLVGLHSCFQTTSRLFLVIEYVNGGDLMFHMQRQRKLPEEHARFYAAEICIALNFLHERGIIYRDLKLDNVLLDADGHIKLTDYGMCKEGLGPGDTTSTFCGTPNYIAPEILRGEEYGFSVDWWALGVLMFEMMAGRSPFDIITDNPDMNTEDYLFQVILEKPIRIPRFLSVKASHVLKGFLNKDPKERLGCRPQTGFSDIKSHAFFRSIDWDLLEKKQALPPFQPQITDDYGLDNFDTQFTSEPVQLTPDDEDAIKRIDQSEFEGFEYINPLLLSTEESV
Description: Inhibition of PKCz in human SKCO1 cells at 1 uM after 4 hrs using biotin labeled DLKLDNVLLDADGHIK probe by mass-spectrometric analysis relative to control. The method in brief: as §1

Assay [6] concerns the target T3, Serine/threonine-protein kinase Chk1 (Homo sapiens) (UniProt O14757).
T3 sequence (whole entry): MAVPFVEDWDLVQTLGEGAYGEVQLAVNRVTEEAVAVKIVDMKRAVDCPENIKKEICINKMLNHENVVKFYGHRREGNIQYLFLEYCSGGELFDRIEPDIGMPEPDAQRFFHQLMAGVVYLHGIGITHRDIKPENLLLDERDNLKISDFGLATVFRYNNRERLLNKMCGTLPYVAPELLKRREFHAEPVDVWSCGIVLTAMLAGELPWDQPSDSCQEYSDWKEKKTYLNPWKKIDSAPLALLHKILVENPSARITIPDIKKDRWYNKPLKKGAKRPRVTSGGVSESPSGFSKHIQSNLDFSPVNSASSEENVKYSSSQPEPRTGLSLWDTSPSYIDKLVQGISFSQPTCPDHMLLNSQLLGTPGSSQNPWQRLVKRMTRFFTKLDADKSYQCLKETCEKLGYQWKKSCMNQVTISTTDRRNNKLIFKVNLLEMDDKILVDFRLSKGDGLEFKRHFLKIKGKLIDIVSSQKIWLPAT
Description: Inhibition of CHK1 in human SKCO1 cells at 1 uM after 4 hrs using biotin labeled DIKPENLLLDER probe by mass-spectrometric analysis relative to control.

Assay [7] concerns the target 5'-AMP-activated protein kinase catalytic subunit alpha-2 (Homo sapiens) (UniProt P54646). Description: Inhibition of AMPKa2 in human SKCO1 cells at 1 uM after 4 hrs using biotin labeled DLKPENVLLDAHMNAK probe by mass-spectrometric analysis relative to control. The method in brief: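 Live SK-CO-1 cells were treated 4 h with compound at 1 μM or DMSO, then lysed. Lysates were labeled with a lysine-reactive ATP/ADP-biotin probe and analysed by mass spectrometry. Percent inhibition is the loss of probe-dependent recovery of the kinase peptide relative to DMSO.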

For assay [8], the target named is Cyclin-dependent kinase 7 (Homo sapiens) (UniProt P50613). Description: Inhibition of CDK7 in human SKCO1 cells at 1 uM after 4 hrs using biotin labeled DLKPNNLLLDENGVLK probe by mass-spectrometric analysis relative to control.
Assay [9] concerns the target Serine/threonine-protein kinase MARK2 (Homo sapiens) (UniProt Q7KZI7). Description: Inhibition of MARK2 in human SKCO1 cells at 1 uM after 4 hrs using biotin labeled DLKAENLLLDADMNIK probe by mass-spectrometric analysis relative to control.
In assay [10] the target is Mitogen-activated protein kinase kinase kinase kinase 1 (Homo sapiens) (UniProt Q92918). As to the kind of experiment: Inhibition of HPK1 in human SKCO1 cells at 1 uM after 4 hrs using biotin labeled DIKGANILINDAGEVR probe by mass-spectrometric analysis relative to control.

The structures appear in SMILES notation.

Chain of Cyclin-dependent kinase 7 (Homo sapiens) (P50613 whole entry): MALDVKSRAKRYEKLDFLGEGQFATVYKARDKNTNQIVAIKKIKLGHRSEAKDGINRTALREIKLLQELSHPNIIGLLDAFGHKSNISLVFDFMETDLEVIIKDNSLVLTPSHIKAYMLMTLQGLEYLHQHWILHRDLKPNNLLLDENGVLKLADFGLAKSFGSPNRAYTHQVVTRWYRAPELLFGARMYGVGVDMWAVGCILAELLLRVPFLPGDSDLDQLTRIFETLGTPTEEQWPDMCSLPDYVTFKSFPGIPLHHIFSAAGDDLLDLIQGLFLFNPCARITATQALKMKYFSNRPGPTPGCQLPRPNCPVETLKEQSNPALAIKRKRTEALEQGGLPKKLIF
Chain of Mitogen-activated protein kinase kinase kinase kinase 1 (Homo sapiens) (Q92918 whole entry, looked up): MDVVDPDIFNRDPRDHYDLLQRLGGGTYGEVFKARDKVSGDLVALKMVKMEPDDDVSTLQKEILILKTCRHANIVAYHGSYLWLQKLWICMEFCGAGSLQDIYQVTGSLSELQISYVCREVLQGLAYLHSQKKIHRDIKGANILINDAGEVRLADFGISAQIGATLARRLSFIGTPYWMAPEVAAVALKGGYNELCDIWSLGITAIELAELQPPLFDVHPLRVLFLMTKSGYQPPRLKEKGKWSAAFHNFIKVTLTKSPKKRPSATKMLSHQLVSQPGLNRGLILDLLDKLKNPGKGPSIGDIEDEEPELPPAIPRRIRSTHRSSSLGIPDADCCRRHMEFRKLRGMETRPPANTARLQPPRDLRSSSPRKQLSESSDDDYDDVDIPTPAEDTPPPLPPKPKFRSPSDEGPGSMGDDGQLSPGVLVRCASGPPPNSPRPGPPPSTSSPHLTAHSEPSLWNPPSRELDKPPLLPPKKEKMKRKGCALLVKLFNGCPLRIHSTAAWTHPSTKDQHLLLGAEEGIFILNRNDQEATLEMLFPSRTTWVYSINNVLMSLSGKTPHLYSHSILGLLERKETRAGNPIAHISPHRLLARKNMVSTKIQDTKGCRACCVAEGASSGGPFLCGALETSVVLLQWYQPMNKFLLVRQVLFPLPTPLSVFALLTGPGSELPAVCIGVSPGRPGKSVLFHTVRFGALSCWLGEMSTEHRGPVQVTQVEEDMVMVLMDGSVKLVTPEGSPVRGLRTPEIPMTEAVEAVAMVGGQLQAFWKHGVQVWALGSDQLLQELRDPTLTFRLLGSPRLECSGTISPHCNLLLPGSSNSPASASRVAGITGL
Chain of 5'-AMP-activated protein kinase catalytic subunit alpha-2 (Homo sapiens) (P54646 whole entry, looked up): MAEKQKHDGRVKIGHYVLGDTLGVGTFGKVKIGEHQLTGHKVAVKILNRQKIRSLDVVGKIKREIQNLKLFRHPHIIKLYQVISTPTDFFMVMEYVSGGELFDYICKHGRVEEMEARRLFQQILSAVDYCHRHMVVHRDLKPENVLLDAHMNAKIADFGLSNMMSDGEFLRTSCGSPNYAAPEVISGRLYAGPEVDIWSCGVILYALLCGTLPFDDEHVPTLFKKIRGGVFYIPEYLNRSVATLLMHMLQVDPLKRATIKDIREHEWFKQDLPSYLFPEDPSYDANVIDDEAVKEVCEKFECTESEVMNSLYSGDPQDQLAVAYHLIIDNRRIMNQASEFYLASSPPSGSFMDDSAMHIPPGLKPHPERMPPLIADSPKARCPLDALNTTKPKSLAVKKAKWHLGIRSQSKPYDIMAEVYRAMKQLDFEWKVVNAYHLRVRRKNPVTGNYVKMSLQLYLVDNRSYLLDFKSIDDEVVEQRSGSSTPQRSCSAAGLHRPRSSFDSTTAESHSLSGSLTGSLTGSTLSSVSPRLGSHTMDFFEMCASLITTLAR
Chain of Epidermal growth factor receptor (Homo sapiens) (P00533 whole entry): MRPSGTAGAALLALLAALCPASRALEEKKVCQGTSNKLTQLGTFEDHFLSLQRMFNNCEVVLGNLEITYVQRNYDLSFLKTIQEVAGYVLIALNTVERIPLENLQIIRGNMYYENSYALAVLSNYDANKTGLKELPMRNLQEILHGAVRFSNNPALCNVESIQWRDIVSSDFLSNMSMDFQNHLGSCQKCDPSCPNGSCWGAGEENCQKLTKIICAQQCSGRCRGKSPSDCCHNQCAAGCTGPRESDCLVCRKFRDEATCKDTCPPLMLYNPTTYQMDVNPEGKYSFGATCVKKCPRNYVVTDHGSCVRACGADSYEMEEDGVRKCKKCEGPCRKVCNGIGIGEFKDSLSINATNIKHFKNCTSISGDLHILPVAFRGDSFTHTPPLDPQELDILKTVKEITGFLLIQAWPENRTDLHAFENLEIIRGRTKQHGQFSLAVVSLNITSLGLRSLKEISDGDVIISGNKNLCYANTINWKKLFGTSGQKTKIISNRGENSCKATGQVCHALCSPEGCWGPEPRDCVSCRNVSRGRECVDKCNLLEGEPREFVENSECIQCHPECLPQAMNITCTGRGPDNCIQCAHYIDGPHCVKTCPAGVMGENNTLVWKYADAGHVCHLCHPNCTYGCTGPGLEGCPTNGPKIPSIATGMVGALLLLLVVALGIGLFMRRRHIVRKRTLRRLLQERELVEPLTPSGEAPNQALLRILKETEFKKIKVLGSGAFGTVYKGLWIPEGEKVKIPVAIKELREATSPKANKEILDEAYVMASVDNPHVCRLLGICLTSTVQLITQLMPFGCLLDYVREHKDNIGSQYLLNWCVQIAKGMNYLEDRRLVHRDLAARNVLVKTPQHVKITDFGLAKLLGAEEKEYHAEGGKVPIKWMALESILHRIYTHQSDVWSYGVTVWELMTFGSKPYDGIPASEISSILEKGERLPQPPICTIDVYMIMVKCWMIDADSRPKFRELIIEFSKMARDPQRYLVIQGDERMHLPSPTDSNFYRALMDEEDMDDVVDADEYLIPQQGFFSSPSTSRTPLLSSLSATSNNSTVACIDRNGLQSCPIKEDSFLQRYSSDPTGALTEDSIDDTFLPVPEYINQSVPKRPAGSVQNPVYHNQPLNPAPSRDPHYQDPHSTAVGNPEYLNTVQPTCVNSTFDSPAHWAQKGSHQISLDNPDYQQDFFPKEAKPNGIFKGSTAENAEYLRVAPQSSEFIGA
Chain of Serine/threonine-protein kinase MARK2 (Homo sapiens) (Q7KZI7 whole entry): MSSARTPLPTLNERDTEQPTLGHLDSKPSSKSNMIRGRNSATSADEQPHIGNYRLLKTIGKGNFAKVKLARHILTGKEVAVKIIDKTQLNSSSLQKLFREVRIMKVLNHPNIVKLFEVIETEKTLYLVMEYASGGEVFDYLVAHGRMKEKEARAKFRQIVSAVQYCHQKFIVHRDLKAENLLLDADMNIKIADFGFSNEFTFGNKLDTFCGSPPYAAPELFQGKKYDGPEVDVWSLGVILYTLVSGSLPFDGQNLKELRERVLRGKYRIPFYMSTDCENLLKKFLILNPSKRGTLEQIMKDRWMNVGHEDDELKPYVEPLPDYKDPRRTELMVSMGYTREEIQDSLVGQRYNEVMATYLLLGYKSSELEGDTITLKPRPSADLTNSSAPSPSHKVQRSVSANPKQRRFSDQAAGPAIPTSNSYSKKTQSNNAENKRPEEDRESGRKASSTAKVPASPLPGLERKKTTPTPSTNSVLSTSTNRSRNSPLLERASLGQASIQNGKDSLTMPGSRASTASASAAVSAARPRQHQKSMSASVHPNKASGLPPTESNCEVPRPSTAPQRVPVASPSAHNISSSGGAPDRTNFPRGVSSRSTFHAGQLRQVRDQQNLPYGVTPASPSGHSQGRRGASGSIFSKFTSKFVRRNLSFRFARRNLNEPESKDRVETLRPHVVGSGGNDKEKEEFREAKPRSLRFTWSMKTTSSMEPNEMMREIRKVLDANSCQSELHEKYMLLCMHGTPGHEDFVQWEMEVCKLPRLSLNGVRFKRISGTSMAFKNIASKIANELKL
Chain of Ribosomal protein S6 kinase alpha-1 (Homo sapiens) (Q15418 whole entry, the tested form may be a part): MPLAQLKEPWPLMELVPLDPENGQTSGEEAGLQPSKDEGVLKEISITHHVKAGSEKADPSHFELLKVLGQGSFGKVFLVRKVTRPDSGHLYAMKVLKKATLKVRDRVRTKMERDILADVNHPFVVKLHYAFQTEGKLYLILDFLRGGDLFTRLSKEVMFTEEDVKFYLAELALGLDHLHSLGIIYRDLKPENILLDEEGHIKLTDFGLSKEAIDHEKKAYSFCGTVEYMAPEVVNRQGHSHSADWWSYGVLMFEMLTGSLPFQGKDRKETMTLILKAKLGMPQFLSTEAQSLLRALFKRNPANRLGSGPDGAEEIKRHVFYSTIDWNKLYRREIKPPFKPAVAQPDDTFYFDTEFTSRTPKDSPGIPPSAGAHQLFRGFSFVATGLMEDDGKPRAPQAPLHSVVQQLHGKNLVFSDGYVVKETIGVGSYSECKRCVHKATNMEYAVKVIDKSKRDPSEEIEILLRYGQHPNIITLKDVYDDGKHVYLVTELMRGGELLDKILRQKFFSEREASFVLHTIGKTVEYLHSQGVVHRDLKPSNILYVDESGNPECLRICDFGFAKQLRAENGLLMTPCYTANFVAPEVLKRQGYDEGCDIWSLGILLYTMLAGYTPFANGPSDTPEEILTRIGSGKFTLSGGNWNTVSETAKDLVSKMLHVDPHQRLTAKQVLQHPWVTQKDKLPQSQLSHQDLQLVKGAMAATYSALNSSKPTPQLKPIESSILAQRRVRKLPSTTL

One may read the inhibition as the drop in the measured response relative to a control, in per cent. Regarding `C=CC(=O)Nc1ccccc1Nc1nc(Nc2ccc(N3CCN(C)CC3)cc2)ncc1Cl`, the inhibition is 46.2% in [1]; 98.3% in assay [2]; -5.5% in assay [3]; 42.5% in assay [4]; 14.5% in assay [5]; 53.8% in assay [6]. Also, the inhibition in assay [7] was 76%; in assay [8], 31.5%; in [9], -7.2%; in assay [10], 34.9%.

For the molecule `COc1cc(O)c2c(c1)/C=C/C[C@H](O)[C@H](O)C(=O)/C=C\C[C@H](C)OC2=O`, the inhibition in [1] was 6.2%; in assay [2] it was 13.9%; in assay [3], -1.4%; in assay [4], 65.4%; in assay [5], 42.1%; in assay [6], 40.2%. Besides, the inhibition was 33.6% in assay [7], -3.7% in assay [8], 3.6% in [9] and 77.3% in assay [10].

On to `C=CC(=O)Nc1ccccc1Oc1nc(Nc2cnn(CCOC)c2)ncc1Cl`, for which the inhibition in [1] is 17.1%; in assay [2] it was 48.3%; in assay [3], -0.8%; in assay [4] it was 13%; in assay [5], 30%; in assay [6], 48.8%. For the same molecule, the inhibition in assay [7] is 0.2%; in [8], 9.5%; in assay [9] it was -8.4%; in assay [10], 72.6%.

These data come from ChEMBL document CHEMBL4118021, “Studies of TAK1-centered polypharmacology with novel covalent TAK1 inhibitors” (Bioorg Med Chem, 2017).
